Assay [1] relates to HeLa. Kind of assay: Induction of apoptosis in human HeLa cells assessed as necrotic cells at 2.5 uM by Annexin V-FITC/propidium iodide staining based flow cytometry (reference value: 2.2%). The class given is functional. In short, it runs like this: (§1)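 HeLa human cervical cancer cells treated with increasing concentrations or for increasing incubation times. Cells stained with annexin V-FITC and propidium iodide and analysed by FACS. Gating: early apoptotic = annexin+/PI−, late apoptotic = annexin+/PI+.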
For orientation: In flow cytometry, cells or beads pass a laser one at a time.

Assay [2] concerns HeLa. Kind of assay: Induction of apoptosis in human HeLa cells assessed as late apoptotic cells at 2.5 uM by Annexin V-FITC/propidium iodide staining based flow cytometry (reference value: 6.9%). Type of assay: functional. In short, it runs like this: as §1
Assay [3] concerns HeLa. The assay can be described thus: Induction of apoptosis in human HeLa cells assessed as late apoptotic cells after 12 hrs by Annexin V-FITC/propidium iodide staining based flow cytometry (reference value: 3.6%). Type of assay: functional. The gist of the method: as §1
Assay [4] relates to HeLa. Kind of assay: Induction of morphological changes in human HeLa cells assessed as apoptotic body formation at 10 uM after 48 hrs by DAPI staining based fluorescence microscopic method. The class given is functional, cell-based. The gist of the method: (§2)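 HeLa cells exposed to 10 µM for 48 h, then stained with DAPI. Nuclear shape, size and density (bright condensed, fragmented chromatin, apoptotic bodies) examined by fluorescence microscopy under 358 nm excitation, against untreated control cells.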

The subject of assay [5] is HeLa. The assay can be described thus: Induction of apoptosis in human HeLa cells assessed as early apoptotic cells at 5 uM by Annexin V-FITC/propidium iodide staining based flow cytometry (reference value: 5.7%). The class given is functional. The gist of the method: as §1
In assay [6] the test system is HeLa. The assay can be described thus: Induction of apoptosis in human HeLa cells assessed as early apoptotic cells after 48 hrs by Annexin V-FITC/propidium iodide staining based flow cytometry (reference value: 2.6%). The class given is functional. In short, it runs like this: as §1
Assay [7] deals with HeLa. Kind of assay: Induction of apoptosis in human HeLa cells assessed as necrotic cells at 10 uM by Annexin V-FITC/propidium iodide staining based flow cytometry (reference value: 2.2%). The class given is functional. The gist of the method:
as §1

For assay [8], the system named is HeLa. The assay can be described thus: Induction of apoptosis in human HeLa cells assessed as late apoptotic cells after 24 hrs by Annexin V-FITC/propidium iodide staining based flow cytometry (reference value: 3.6%). The class given is functional. In short, it runs like this:
as §1

The subject of assay [9] is HeLa. Kind of assay: Induction of apoptosis in human HeLa cells assessed as early apoptotic cells after 24 hrs by Annexin V-FITC/propidium iodide staining based flow cytometry (reference value: 2.6%). Type of assay: functional. The gist of the method: as §1
In assay [10] the test system is HeLa. Kind of assay: Induction of apoptosis in human HeLa cells assessed as live cells at 10 uM by Annexin V-FITC/propidium iodide staining based flow cytometry (reference value: 85.2%). The class given is functional. The gist of the method:
as §1

Assay [11] deals with HeLa. Kind of assay: Induction of apoptosis in human HeLa cells assessed as early apoptotic cells after 12 hrs by Annexin V-FITC/propidium iodide staining based flow cytometry (reference value: 2.6%). Type of assay: functional. In short, it runs like this:
as §1

The test system of assay [12] is HeLa. Kind of assay: Induction of apoptosis in human HeLa cells assessed as late apoptotic cells at 5 uM by Annexin V-FITC/propidium iodide staining based flow cytometry (reference value: 6.9%). Type of assay: functional. The gist of the method:
as §1

For assay [13], the system named is HeLa. Kind of assay: Induction of apoptosis in human HeLa cells assessed as late apoptotic cells at 10 uM by Annexin V-FITC/propidium iodide staining based flow cytometry (reference value: 6.9%). Type of assay: functional. The gist of the method:
as §1

The subject of assay [14] is HeLa. Kind of assay: Induction of apoptosis in human HeLa cells assessed as late apoptotic cells after 48 hrs by Annexin V-FITC/propidium iodide staining based flow cytometry (reference value: 3.6%). Type of assay: functional. In short, it runs like this:
as §1

Assay [15] concerns HeLa. Kind of assay: Cell cycle arrest in human HeLa cells assessed as accumulation at sub-G1 phase up to 10 uM by propidium iodide staining based flow cytometry (reference value: 6.24%). Type of assay: functional.
For assay [16], the system named is HeLa. The assay can be described thus: Induction of apoptosis in human HeLa cells assessed as live cells after 12 hrs by Annexin V-FITC/propidium iodide staining based flow cytometry (reference value: 92.9%). Type of assay: functional. The gist of the method:
as §1

Assay [17] deals with HeLa. The assay can be described thus: Induction of morphological changes in human HeLa cells assessed as nuclear fragmentation at 10 uM after 48 hrs by DAPI staining based fluorescence microscopic method. Type of assay: functional, cell-based. The gist of the method: as §2
In assay [18] the test system is HeLa. The assay can be described thus: Antiproliferative activity against human HeLa cells after 48 hrs by MTT assay. Type of assay: functional, cell-based. In short, it runs like this:
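HeLa cervical cancer cells, growth inhibition measured by MTT viability assay, and IC50 determined.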
A general note: Tetrazolium dyes change colour on reduction, which living cells bring about.

In assay [19] the test system is HeLa. The assay can be described thus: Cell cycle arrest in human HeLa cells assessed as accumulation at sub-G1 phase after 48 hrs by propidium iodide staining based flow cytometry (reference value: 4.43%). Type of assay: functional.

Each structure is given as a SMILES string. The source made the active and inactive calls. The calls are words filed in the database; no cut-off is given here.

`COc1cc(NC(=O)c2cccc(-c3cc(=O)c4c(OC)c(OC)c(OC)cc4o3)c2)cc(OC)c1OC`: the Activity in assay [1] is 2.4%; in assay [2], 6.8%; in [3] it was 5.5%; in assay [5], 21.1%; in assay [6], 24%; in assay [7], 12.6%. In addition, the Activity in [8] was determined as 4.4%; in assay [9], 13.4%; in assay [10], 43.7%; in assay [11] it was 4.2%; in [12], 13.8%; in assay [13], 21.2%. For the same compound, the Activity was 39.1% in [14], 19.14% in [15], 89.3% in [16] and 26.61% in assay [19]. The result in assay [4], in [17] and in assay [18] was Active.

The record behind these values is ChEMBL document CHEMBL4325889, “Natural products hybrids: 3,5,4'-Trimethoxystilbene-5,6,7-trimethoxyflavone chimeric analogs as potential cytotoxic agents against diverse human cancer cells” (Eur J Med Chem, 2019).
